Assay outcomes deposited in PubChem BioAssay by several laboratories.
Most compounds without a hit are left out; they make up all but 4.2% or so of the library.
KCNQ1 pot: human KCNQ1 channel potentiation or activation; AID 2648; CHO-K1 KCNQ1, thallium flux FluxOR fluorescence; active compounds read high; B-score at 10 µM; P51787; 310,000 tested, 0.35% active;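 active = fluorescence ratio B-score, a plate-corrected score, at least three library SD, with initial intensity B-score within 5 SD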
Target sequence (P51787 whole entry, looked up): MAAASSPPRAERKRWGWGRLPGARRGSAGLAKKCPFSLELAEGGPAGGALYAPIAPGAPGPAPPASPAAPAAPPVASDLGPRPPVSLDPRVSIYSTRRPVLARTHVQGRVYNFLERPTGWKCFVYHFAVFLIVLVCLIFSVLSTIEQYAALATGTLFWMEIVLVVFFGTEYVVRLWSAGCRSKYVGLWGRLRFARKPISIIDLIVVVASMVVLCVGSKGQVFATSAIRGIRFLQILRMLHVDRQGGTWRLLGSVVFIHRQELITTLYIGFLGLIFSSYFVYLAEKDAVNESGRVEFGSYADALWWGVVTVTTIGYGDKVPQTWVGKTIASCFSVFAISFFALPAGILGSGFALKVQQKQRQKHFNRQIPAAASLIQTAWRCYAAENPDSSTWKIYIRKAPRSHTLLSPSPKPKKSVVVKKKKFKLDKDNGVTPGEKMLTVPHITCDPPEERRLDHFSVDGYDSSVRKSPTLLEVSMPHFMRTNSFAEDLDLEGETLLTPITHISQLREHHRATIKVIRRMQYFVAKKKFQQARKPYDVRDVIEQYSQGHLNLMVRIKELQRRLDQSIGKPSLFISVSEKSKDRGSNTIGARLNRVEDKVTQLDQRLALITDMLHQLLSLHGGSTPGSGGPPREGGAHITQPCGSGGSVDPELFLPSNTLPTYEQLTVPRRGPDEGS
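assay system = CHO-K1 cells stably expressing KCNQ1 | medium = assay buffer, equal DMSO in all wells | timing = 37 °C overnight plating, 90-min dark dye load, 20-min compound pretreatment | measured by = kinetic FluxOR thallium fluorescence, 10-s 1-Hz baseline, 110-s post-stimulus read | measure = fluorescence change relative to baseline, converted to B score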
hERG rescue: compounds protecting human hERG from proarrhythmic drug block | Q12809 | CHO-hERG, FluxOR thallium flux, dofetilide IC70 present | activation (rescue from dofetilide block), less the hit threshold, % at 10 µM | 310,000 tested, 0.51% active;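 active = activation above the mean of controls blocked by dofetilide plus 5 SD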;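 also: thallium influx through hERG after potassium depolarization seen as dye fluorescence rise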
SUMO Mot1 rescue: blocks SUMOylation pathway, rescuing yeast Mot1-301 growth. S. cerevisiae Mot1-301 growth rescue, ATP luminescence, 38.5C; percent above DMSO median, 100 means doubled. growth rescue, % at 18.8 µM. AID 2716. 320,000 tested, 1% active;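 active = every valid replicate shows activation above 250% relative to neutral control wells; inactive = the rest, any valid replicate at or below 250%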;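 also: OY570 slx delta 5 strain wells were the positive control but not used for scaling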
KCNQ1 inh: inhibitors of human KCNQ1 potassium channel. B-score at 10 µM. 310,000 tested, 1.3% active. CHO-K1 KCNQ1, FluxOR thallium flux fluorescence; active compounds read high;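 active = compounds whose thallium flux B-score, printed positive for inhibition, exceeds three library SD while starting fluorescence stays within three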;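 also: channel opened by potassium depolarization with thallium stimulus after 20 min compound exposure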
KCC2 mod: modulates chloride dependent transport by human KCC2. AID 1456. 190,000 tested, 2.2% active. Q9H2X9. KCC2 cells, thallium flux FluoZin-2 fluorescence. B-score of Tl+ flux slope (higher = more flux/activation; lower = inhibition) at 10 µM;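 active = thallium flux slope and its plate-corrected score both differing from the plate sample mean at a set confidence after two filtering rounds, in either direction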;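 also: slope of fluorescence scaled to starting intensity during 10 to 20 s after thallium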
AI-2 QS mod: Vibrio harveyi AI-2 quorum sensing modulation; AID 2094; activity change, % at 7.5 µM; 300,000 tested, 0.4% active; Vibrio harveyi JMH597 AI-2 luminescence/OD600 ratio, 9 h; active compounds read low; strain lacks LuxN and CqsS sensors; 0 = neutral-control median; in the data active = activity change below about -75%, passing the limit was not always enough; inconclusive = no clear call, values can overlap the other calls;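 also: luminescence divided by OD600 gain over 9 h not by final OD600 alone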
KCC2 sec1: confirmation of human KCC2 transport modulators; shares compounds with KCC2 mod; HEK293-KCC2, thallium flux, FluoZin2 fluorescence; active compounds read high; normalised thallium flux (F/F0 slope) at 10 µM; 3,700 tested, 15% active; AID 1713;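 active = thallium flux slope above the same plate's solvent-only control mean plus 3 SD; inconclusive = the two replicate wells disagree; inactive = no significant difference from solvent-only control wells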
KCC2 bumet counter: thallium flux despite bumetanide block in KCC2 cells, secondary assay 3; AID 1714; HEK293-KCC2 + bumetanide/ouabain, thallium flux FluoZin2; active compounds read high; 3,700 tested, 49% active; shares compounds with KCC2 mod; normalized thallium flux at 10 µM;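 active = thallium entry rate above the same plate's blocked-transporter control wells by more than 3 SD; inconclusive = the two repeat wells disagree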;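 also: raw slope of fluorescence over initial fluorescence between 10 and 20 s after thallium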
KCC2 sec2: confirmation of human KCC2 transport modulators | shares compounds with KCC2 mod | HEK293-KCC2, thallium flux FluoZin2 fluorescence; actives lie on both sides; F/F0 rise rate, 10–20 s post-thallium | normalized thallium flux at 10 µM | 3,700 tested, 23% active | AID 1715;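 active = thallium flux slope more than 3 SD above or below the plate's solvent-only control mean, mostly below; inconclusive = the two repeat wells disagreed; inactive = no significant shift from solvent-only controls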;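 also: raw slope with 0.1% DMSO as baseline and bumetanide as block control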
HEK293 Tl flux: counter-screen for KCC2 modulators: effect in parental HEK293 cells | shares compounds with KCC2 mod | 3,700 tested, 46% active | thallium flux rate (normalised fluorescence) at 10 µM | thallium flux FluoZin2, ouabain; baseline-ratio fluorescence slope, 10–20 s after thallium;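 active = thallium flux rate significantly above the same plate's solvent-only control wells, beyond their mean plus 3 SD; inconclusive = the two replicate wells gave conflicting results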
KCC2 retest ouab: modulates human KCC2 on retest with ouabain; 3,700 tested, 48% active; HEK293-KCC2, thallium flux FluoZin2 fluorescence; bidirectional: low = inhibitor, high = activator; raw Tl+ flux slope (below DMSO = inhibition, above = activation) at 10 µM; shares compounds with KCC2 mod; AID 1717;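 active = thallium flux slope beyond 3 SD from same-plate DMSO control mean in most replicates, usually higher, sometimes lower; inconclusive = repeat tests gave conflicting results; inactive = no significant difference from controls in most replicates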;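 also: slope of initial-normalized fluorescence between seconds 10 and 20 after thallium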
HEK293 Tl flux2: counter-screen for KCC2 modulators: effect in parental HEK293 cells | 3,700 tested, 33% active | thallium flux slope at 10 µM | shares compounds with KCC2 mod | thallium flux FluoZin-2 fluorescence slope;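 active = thallium flux slope above the same plate's solvent-control mean plus 3 SD in both duplicate wells; inconclusive = duplicate wells that disagreed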;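 also: run without ouabain in cells lacking the KCC2 cotransporter; slope of fluorescence scaled to its starting value between 10 and 20 s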
Active calls of the source: *; i = inactive; ? = inconclusive; · = no result given.

SMILES	KCNQ1 pot	hERG rescue	SUMO Mot1 rescue	KCNQ1 inh	KCC2 mod	AI-2 QS mod	KCC2 sec1	KCC2 bumet counter	KCC2 sec2	HEK293 Tl flux	KCC2 retest ouab	HEK293 Tl flux2
CC(C)CCNC(=O)c1cccc(Cl)c1	i	3.5	-19.6	i	·	16.7	·	·	·	·	·	·
COc1ccc(C(=O)CSc2nnnn2Cc2ccccc2)cc1	i	0.3	-23.3	i	-6.37*	3.0	0.00482	0.00744*	0.0248*	0.00761	?	0.0116
CCOc1ccccc1OCCCC(=O)N(CC)CC(=O)Nc1c(F)cccc1F	i	-12.7	-30.4	i	·	0.8	·	·	·	·	·	·
Fc1ccc2cnc(CCO[C@H]3CCCCO3)cc2c1	·	·	64.1	·	·	·	·	·	·	·	·	·
O=C(CN1CCN(c2ccccc2F)CC1)c1c[nH]c2ccccc12	i	-8.1	-8.4	i	-4.3*	7.4	0.0092	0.00608	0.0316	0.00783	0.0233	0.0111*
O=C(O)/C(=C\c1ccc(Br)cc1)c1ccc(S(=O)(=O)N2CCCCC2)s1	i	-12.3	3.8	i	-6.89*	27.5	0.00764	0.00675	0.0329	0.00407	0.0123*	0.0114
Cc1nn(CCCC(=O)N2CCc3ccccc3C2)c(=O)c2cc3sccc3n12	i	-18.1	-7.8	i	-6.5*	10.5	0.00583	0.00508	?	?	0.0119*	0.011
O=C(Oc1c(Cl)cc(Cl)c2cccnc12)c1cccs1	i	-5.6	113.9	i	3*	8.3	0.00833	0.0299*	0.0344	0.0158*	0.0351*	?
S=c1[nH]nc(CSCCOc2ccc(Cl)cc2Cl)o1	i	-9.6	-0.7	i	162*	16.9	0.00762	0.0565*	?	0.0331*	0.0559*	0.0098
COc1ccc(Oc2c(Cl)cnn(-c3ccc(F)cc3)c2=O)cc1	i	-16.1	-17.1	i	-3.08*	4.3	0.00843	?	0.0319	0.00624	0.0168*	0.00917
C=CCNC(=S)NC(=O)c1ccc(C)c(Br)c1	i	-10.5	-6.6	i	40*	-1.2	0.0185*	0.0925*	0.041	?	0.0641*	0.0215*
CN(C)c1ccc(/C=C/c2ccc3c4ccccc4ccc3[n+]2-c2ccccc2)cc1	·	·	·	·	-3.18*	·	0.00497	0.00409	0.0239*	?	0.014*	0.0105
CCN(CC)S(=O)(=O)c1ccc(Cl)c(NC(=O)COc2ccc(OC)cc2)c1	i	-5.0	110.9	i	-0.0324	2.3	·	·	·	·	·	·
O=C(O)C/C(=C\c1cccc(NC(=O)c2ccccc2Cl)c1)c1nc2ccccc2s1	i	-13.6	-17.2	i	-4.09*	35.6	0.00541	0.00507	0.0219*	?	0.0103*	0.0101
O=C(CSc1ccccc1)Nc1ccc2c(c1)OCCO2	i	-6.3	-5.8	i	·	28.0	·	·	·	·	·	·
Cc1cc(C)c(C#N)c(SCc2ccccc2)n1	i	-5.9	19.8	i	0.725	35.4	·	·	·	·	·	·
O=C(CCCN1C(=O)/C(=C\c2ccccc2)SC1=S)Nc1cccc(C(=O)O)c1	i	-5.8	22.0	i	·	13.0	·	·	·	·	·	·
O=C(NCc1ccc2c(c1)OCO2)Nc1ccc(Cl)cc1	i	-2.5	-9.1	i	·	-61.4	·	·	·	·	·	·
COc1ccc(C(=O)C(c2ccccc2)N2CCOCC2)cc1 (configuration not stated)	i	-2.5	108.7	i	·	14.6	·	·	·	·	·	·
CN(C)C(=O)CN1C(=O)C2CC=C(Cl)CC2C1=O (configuration not stated)	i	-10.0	19.2	i	0.158	27.2	·	·	·	·	·	·
CCc1c(-c2n[nH]c(=S)n2Cc2ccccc2)csc1C	i	-7.3	12.2	i	14*	-23.8	?	0.0663*	0.0301	0.0168*	0.0346*	0.0113*
CC(=O)N1N=C2c3ccccc3CCC2C1c1ccc(F)cc1 (configuration not stated)	i	-1.9	20.7	i	-3.58*	6.0	0.00754	0.00527	0.034	?	0.0162*	0.0104
COc1ccc(C(=O)Nc2c(Cl)cc(Cl)cc2C(=O)N2CCOCC2)cc1	i	-8.5	1.3	i	-0.0315	-1.0	·	·	·	·	·	·
C/C(=N/NC(N)=S)c1ccc(Br)s1	i	-7.5	7.3	i	19.3*	-3.3	0.0108	0.0324*	0.0307	0.0138*	0.0271	?
CC(C)Cc1[nH]c(=O)c(C#N)c2c1CCCC2	i	0.6	69.6	i	-0.498	27.8	0.0163	0.00451	0.0272	?	0.0169	0.0101
CCSc1nnc(-c2ccc(S(=O)(=O)N3CCOCC3)cc2)n1CC1CCCO1 (configuration not stated)	i	-5.9	137.4	i	0.082	19.1	·	·	·	·	·	·
C=C(C)Cn1c(CCCNC(=O)CC)nc2ccccc21	i	-8.4	94.3	i	-4.97*	26.1	0.00848	0.00652	0.0328	0.00786	0.0233	0.0107
Cc1cccnc1NC(=O)CSc1nnc(Cc2ccccc2)o1	i	-7.4	-12.6	i	-1.47	4.0	·	·	·	·	·	·
CCCn1c(SCC(N)=O)nc2c(c1=O)C1(CCCC1)Cc1ccccc1-2	i	0.3	65.3	i	·	8.3	0.0132*	0.031*	0.0363	0.0169*	?	0.0123*
CCc1ccc(C(=O)COC(=O)c2cc([N+](=O)[O-])ccc2NCCO)cc1	i	-4.0	-4.1	i	-4.34*	41.3	0.00615	0.00531	0.0226*	0.00807	0.0148*	0.0113
